We go through 73 compounds from ChEMBL document CHEMBL4808213, “2-(Halogenated Phenyl) acetamides and propanamides as potent TRPV1 antagonists” (Bioorg Med Chem Lett, 2021).

The structures appear in SMILES notation. Activity calls are given as the source filed them. No cut-off for these calls is given here.

In one assay the target is T1, Transient receptor potential cation channel subfamily V member 1 (Homo sapiens, UniProt Q8NER1). The assay is described as follows: Partial agonist activity at human TRPV1 expressed in CHO cells. Type of assay: cell-based. The following applies: filed as partial agonist.
T1 sequence (Q8NER1 whole entry): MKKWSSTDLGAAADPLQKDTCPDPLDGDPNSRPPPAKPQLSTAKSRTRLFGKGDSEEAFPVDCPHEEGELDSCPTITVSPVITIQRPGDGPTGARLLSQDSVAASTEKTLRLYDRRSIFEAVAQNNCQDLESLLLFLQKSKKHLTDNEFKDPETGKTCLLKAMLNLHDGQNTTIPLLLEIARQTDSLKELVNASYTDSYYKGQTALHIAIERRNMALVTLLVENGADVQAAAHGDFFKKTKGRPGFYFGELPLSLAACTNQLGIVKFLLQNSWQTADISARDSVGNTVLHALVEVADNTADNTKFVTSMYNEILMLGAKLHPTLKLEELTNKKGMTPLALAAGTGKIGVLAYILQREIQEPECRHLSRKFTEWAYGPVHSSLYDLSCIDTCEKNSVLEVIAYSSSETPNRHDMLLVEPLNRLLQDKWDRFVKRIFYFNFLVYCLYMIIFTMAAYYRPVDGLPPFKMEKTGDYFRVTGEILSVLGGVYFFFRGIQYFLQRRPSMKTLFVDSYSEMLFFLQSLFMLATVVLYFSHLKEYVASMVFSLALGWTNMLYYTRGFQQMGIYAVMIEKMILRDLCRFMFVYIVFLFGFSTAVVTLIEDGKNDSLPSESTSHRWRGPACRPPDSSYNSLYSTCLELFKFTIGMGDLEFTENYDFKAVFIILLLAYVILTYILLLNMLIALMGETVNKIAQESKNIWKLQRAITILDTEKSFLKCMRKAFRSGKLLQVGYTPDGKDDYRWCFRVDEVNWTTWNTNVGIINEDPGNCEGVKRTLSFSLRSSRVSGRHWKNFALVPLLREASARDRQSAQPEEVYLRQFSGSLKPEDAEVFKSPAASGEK
As to `CC(C)(C)c1cc(CNC(=O)Cc2ccc(Cl)c(F)c2)n(-c2cccc(Cl)c2)n1`, the result was Active.

On to `CC(C(=O)NCc1cc(C(C)(C)C)nn1-c1cccc(Cl)c1)c1ccccc1Cl` (configuration not stated), for which the outcome was Active.

For `CC(C(=O)NCc1cc(C(F)(F)F)nn1-c1cccc(Cl)c1)c1ccc(F)cc1F` (configuration not stated), the outcome was Active.

`CC1CCN(c2nc(C(F)(F)F)ccc2CNC(=O)C(C)c2ccc(Cl)c(Cl)c2)CC1` (configuration not stated): the result was Active.

Consider `CC1CCN(c2nc(C(F)(F)F)ccc2CNC(=O)C(C)c2ccc(Cl)c(F)c2)CC1` (configuration not stated), for which the result was Active.

As to `CC(C(=O)NCc1cc(C(C)(C)C)nn1-c1cccc(Cl)c1)c1cccc(F)c1F` (configuration not stated), the outcome was Active.

Turning to `CC1CCN(c2nc(C(F)(F)F)ccc2CNC(=O)C(C)c2ccc(F)cc2F)CC1` (configuration not stated), the outcome was Active.

As for `O=C(Cc1ccc(F)c(F)c1)NCc1cc(C(F)(F)F)nn1-c1cccc(Cl)c1`, the outcome was Active.

With `CC1CCN(c2nc(C(F)(F)F)ccc2CNC(=O)Cc2ccc(Cl)c(F)c2)CC1`, the outcome was Active.

With `CC(C(=O)NCc1cc(C(C)(C)C)nn1-c1cccc(Cl)c1)c1cccc(Cl)c1Cl` (configuration not stated), the outcome was Active.

Take `CC(C)(C)c1cc(CNC(=O)Cc2cc(F)ccc2F)n(-c2cccc(Cl)c2)n1`: the result was Active.

For `CC1CCN(c2nc(C(F)(F)F)ccc2CNC(=O)Cc2ccc(F)c(F)c2)CC1`, the outcome was Active.

For `CC(C(=O)NCc1cc(C(F)(F)F)nn1-c1cccc(Cl)c1)c1cccc(F)c1` (configuration not stated), the outcome was Active.

`CC(C)(C)c1cc(CNC(=O)Cc2ccc(Cl)c(Cl)c2)n(-c2cccc(Cl)c2)n1`: the result was Active.

As for `CC(C(=O)NCc1cc(C(F)(F)F)nn1-c1cccc(Cl)c1)c1cccc(Cl)c1` (configuration not stated), the result was Active.

As for `CC(C(=O)NCc1cc(C(F)(F)F)nn1-c1cccc(Cl)c1)c1cc(F)cc(F)c1` (configuration not stated), the result was Active.

As to `O=C(Cc1ccc(F)cc1)NCc1cc(C(F)(F)F)nn1-c1cccc(Cl)c1`, the result was Active.

As to `CC(C(=O)NCc1cc(C(F)(F)F)nn1-c1cccc(Cl)c1)c1ccc(F)c(F)c1` (configuration not stated), the outcome was Active.

With `CC(C(=O)NCc1cc(C(F)(F)F)nn1-c1cccc(Cl)c1)c1ccc(Cl)cc1` (configuration not stated), the result was Active.

As for `CC1CCN(c2nc(C(F)(F)F)ccc2CNC(=O)C(C)c2ccc(Cl)cc2)CC1` (configuration not stated), the result was Active.

For the compound `CC(C(=O)NCc1cc(C(F)(F)F)nn1-c1cccc(Cl)c1)c1ccc(F)cc1` (configuration not stated), the outcome was Active.

For `CC(C(=O)NCc1cc(C(C)(C)C)nn1-c1cccc(Cl)c1)c1c(F)cccc1F` (configuration not stated), the result was Active.

For `CC(C)(C)c1cc(CNC(=O)Cc2ccc(F)cc2F)n(-c2cccc(Cl)c2)n1`, the result was Active.

For the compound `CC(C(=O)NCc1cc(C(C)(C)C)nn1-c1cccc(Cl)c1)c1cc(F)ccc1F` (configuration not stated), the result was Active.

Take `CC(C)(C)c1cc(CNC(=O)Cc2cc(F)cc(F)c2)n(-c2cccc(Cl)c2)n1`: the result was Active.

For `CC(C)(C)c1cc(CNC(=O)Cc2ccccc2F)n(-c2cccc(Cl)c2)n1`, the outcome was Active.

In a further assay the test system is Mus musculus. Put plainly: Analgesic activity in ip dosed mouse model of formalin-induced paw edema.
Settings: not given
Type of assay: functional, organism-based. Summed up:
(§1)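 Formalin test in mice, with antagonist given by intraperitoneal injection before testing. Nociceptive behaviour was scored separately in the 1st and 2nd phases. Several doses were tested, and ED50 for each phase was derived from the dose-response.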
On to `CC1CCN(c2nc(C(F)(F)F)ccc2CNC(=O)Cc2c(F)cccc2Cl)CC1`, for which the outcome was inactive.

Another assay relates to Mus musculus. Put plainly: Analgesic activity in mouse model of formalin-induced paw edema assessed as induction of hyperthermia at 10 mg/kg, ip. Type of assay: functional, organism-based.
Settings: not given
In short, it runs like this: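 Mice received 10 mg/kg intraperitoneally, and body temperature was then measured to check for hyperthermia.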
Take `CC(C)(C)c1cc(CNC(=O)Cc2cccc(F)c2F)n(-c2cccc(Cl)c2)n1`: the outcome was inactive.

Another assay deals with Mus musculus. Put plainly: Analgesic activity in ip dosed mouse model of formalin-induced paw edema assessed as reduction in pain behaviour by measuring effective dose in 1st phase. Type of assay: functional.
Settings: not given
Summed up: as §1
Regarding `CC(C)(C)c1cc(CNC(=O)Cc2cccc(F)c2F)n(-c2cccc(Cl)c2)n1`, the ED50 is 50.5 mg/kg.

The next assay concerns Mus musculus. Put plainly: Analgesic activity in ip dosed mouse model of formalin-induced paw edema assessed as reduction in pain behaviour by measuring effective dose in 2nd phase. The class given is functional.
Settings: not given
In short, it runs like this:
as §1
Turning to `CC(C)(C)c1cc(CNC(=O)Cc2cccc(F)c2F)n(-c2cccc(Cl)c2)n1`, the 50% effective dose (ED50) came out at 29.5 mg/kg.

The target in the next assay is T1, Transient receptor potential cation channel subfamily V member 1. Put plainly: Antagonist activity at human TRPV1 expressed in CHO cells assessed as inhibition of capsaicin-induced TRPV1 activation by FLIPR method. Type of assay: cell-based.
Settings: not given
Regarding `O=C(Cc1cc(F)cc(F)c1)NCc1cc(C(F)(F)F)nn1-c1cccc(Cl)c1`, the Ki is 0.0137 µM.

On to `CC1CCN(c2nc(C(F)(F)F)ccc2CNC(=O)Cc2cccc(Cl)c2)CC1`, for which the Ki is 0.0061 µM.

In the case of `O=C(Cc1cccc(F)c1F)NCc1cc(C(F)(F)F)nn1-c1cccc(Cl)c1`, the Ki is 0.0115 µM.

In the case of `O=C(Cc1ccc(Cl)c(Cl)c1)NCc1cc(C(F)(F)F)nn1-c1cccc(Cl)c1`, the Ki turned out to be 0.0038 µM.

For `CC(C)(C)c1cc(CNC(=O)Cc2ccc(Cl)cc2Cl)n(-c2cccc(Cl)c2)n1`, the Ki was found to be 0.0167 µM.

Regarding `CC1CCN(c2nc(C(F)(F)F)ccc2CNC(=O)Cc2cccc(Cl)c2Cl)CC1`, the Ki amounted to 0.0049 µM.

For the compound `CC(C)(C)c1cc(CNC(=O)Cc2c(F)cccc2Cl)n(-c2cccc(Cl)c2)n1`, the inhibitory constant (Ki) was found to be 0.019 µM.

On to `O=C(Cc1cccc(Cl)c1Cl)NCc1cc(C(F)(F)F)nn1-c1cccc(Cl)c1`, for which the Ki is 0.0226 µM.

For `CC1CCN(c2nc(C(F)(F)F)ccc2CNC(=O)[C@@H](C)c2ccc(NS(C)(=O)=O)c(F)c2)CC1` (racemic), the Ki came out at 0.0003 µM.

Regarding `O=C(Cc1cc(F)ccc1F)NCc1cc(C(F)(F)F)nn1-c1cccc(Cl)c1`, the Ki was determined as 0.0589 µM.

Consider `O=C(Cc1ccc(Cl)cc1)NCc1cc(C(F)(F)F)nn1-c1cccc(Cl)c1`, for which the inhibition constant (Ki) worked out at 0.0063 µM.

Consider `CC1CCN(c2nc(C(F)(F)F)ccc2CNC(=O)Cc2ccc(F)c(C(F)(F)F)c2)CC1`, for which the Ki is 0.0098 µM.

For the compound `O=C(Cc1ccc(F)cc1Cl)NCc1cc(C(F)(F)F)nn1-c1cccc(Cl)c1`, the Ki was 0.0388 µM.

Consider `CC1CCN(c2nc(C(F)(F)F)ccc2CNC(=O)Cc2c(Cl)cccc2Cl)CC1`, for which the Ki worked out at 0.0397 µM.

Take `CC1CCN(c2nc(C(F)(F)F)ccc2CNC(=O)Cc2c(F)cccc2Cl)CC1`: the inhibition constant (Ki) is 0.0026 µM.

Take `C[C@H](C(=O)NCc1cc(C(C)(C)C)nn1-c1cccc(Cl)c1)c1ccc(NS(C)(=O)=O)c(F)c1`: the Ki was 0.0003 µM.

For the compound `O=C(Cc1ccc(Cl)c(F)c1)NCc1cc(C(F)(F)F)nn1-c1cccc(Cl)c1`, the inhibitory constant (Ki) is 0.0209 µM.

Turning to `CC(C)(C)c1cc(CNC(=O)Cc2cccc(F)c2F)n(-c2cccc(Cl)c2)n1`, the Ki is 0.0069 µM.

Take `CC(C)(C)c1cc(CNC(=O)Cc2ccc(F)cc2Cl)n(-c2cccc(Cl)c2)n1`: the Ki was 0.0199 µM.

For the compound `CC1CCN(c2nc(C(F)(F)F)ccc2CNC(=O)Cc2ccc(F)cc2Cl)CC1`, the Ki worked out at 0.0142 µM.

Take `O=C(Cc1ccc(F)cc1F)NCc1cc(C(F)(F)F)nn1-c1cccc(Cl)c1`: the Ki was determined as 0.0433 µM.

As to `CC1CCN(c2nc(C(F)(F)F)ccc2CNC(=O)Cc2ccc(Cl)cc2Cl)CC1`, the Ki was found to be 0.046 µM.

The target is the same in a further assay. Put plainly: Agonist activity at human TRPV1 expressed in CHO cells. The class given is cell-based. The following applies: filed as agonist.
Take `CC(C(=O)NCc1cc(C(C)(C)C)nn1-c1cccc(Cl)c1)c1cccc(Cl)c1` (configuration not stated): the result was Active.

Turning to `CC(C(=O)NCc1cc(C(C)(C)C)nn1-c1cccc(Cl)c1)c1ccc(Cl)cc1Cl` (configuration not stated), the result was Active.

Consider `CC(C)(C)c1cc(CNC(=O)Cc2ccc(Cl)cc2)n(-c2cccc(Cl)c2)n1`, for which the result was Active.

`CC1CCN(c2nc(C(F)(F)F)ccc2CNC(=O)C(C)c2ccc(F)cc2)CC1` (configuration not stated): the outcome was Active.

With `CC(C(=O)NCc1cc(C(C)(C)C)nn1-c1cccc(Cl)c1)c1ccc(F)cc1F` (configuration not stated), the outcome was Active.

On to `CC(C(=O)NCc1cc(C(C)(C)C)nn1-c1cccc(Cl)c1)c1ccccc1F` (configuration not stated), for which the outcome was Active.

With `CC(C(=O)NCc1cc(C(C)(C)C)nn1-c1cccc(Cl)c1)c1ccc(F)c(Cl)c1` (configuration not stated), the outcome was Active.

As to `CC1CCN(c2nc(C(F)(F)F)ccc2CNC(=O)C(C)c2cccc(F)c2)CC1` (configuration not stated), the result was Active.

Consider `CC(C)(C)c1cc(CNC(=O)Cc2cccc(F)c2)n(-c2cccc(Cl)c2)n1`, for which the result was Active.

Regarding `CC(C)(C)c1cc(CNC(=O)Cc2ccc(F)cc2)n(-c2cccc(Cl)c2)n1`, the result was Active.

Consider `CC(C(=O)NCc1cc(C(C)(C)C)nn1-c1cccc(Cl)c1)c1ccc(F)c(F)c1` (configuration not stated), for which the result was Active.

`CC(C(=O)NCc1cc(C(C)(C)C)nn1-c1cccc(Cl)c1)c1cccc(F)c1` (configuration not stated): the result was Active.

Consider `CC(C(=O)NCc1cc(C(C)(C)C)nn1-c1cccc(Cl)c1)c1ccc(F)cc1` (configuration not stated), for which the outcome was Active.

As for `CC(C(=O)NCc1cc(C(C)(C)C)nn1-c1cccc(Cl)c1)c1ccc(Cl)c(Cl)c1` (configuration not stated), the outcome was Active.

In the case of `CC1CCN(c2nc(C(F)(F)F)ccc2CNC(=O)Cc2ccc(F)cc2)CC1`, the result was Active.

On to `CC1CCN(c2nc(C(F)(F)F)ccc2CNC(=O)C(C)c2ccc(F)cc2Cl)CC1` (configuration not stated), for which the result was Active.

Take `CC(C(=O)NCc1cc(C(C)(C)C)nn1-c1cccc(Cl)c1)c1ccc(Cl)c(F)c1` (configuration not stated): the outcome was Active.

Regarding `CC(C)(C)c1cc(CNC(=O)Cc2ccc(F)c(Cl)c2)n(-c2cccc(Cl)c2)n1`, the result was Active.

Regarding `CC1CCN(c2nc(C(F)(F)F)ccc2CNC(=O)Cc2ccc(Cl)cc2)CC1`, the result was Active.

With `CC(C)(C)c1cc(CNC(=O)Cc2cccc(Cl)c2)n(-c2cccc(Cl)c2)n1`, the result was Active.

As for `CC(C(=O)NCc1cc(C(C)(C)C)nn1-c1cccc(Cl)c1)c1ccc(Cl)cc1` (configuration not stated), the result was Active.

For the compound `CC(C(=O)NCc1cc(C(C)(C)C)nn1-c1cccc(Cl)c1)c1cc(F)cc(F)c1` (configuration not stated), the result was Active.

Regarding `CC1CCN(c2nc(C(F)(F)F)ccc2CNC(=O)Cc2ccc(F)cc2F)CC1`, the outcome was Active.

`CC(C)(C)c1cc(CNC(=O)Cc2ccc(F)c(F)c2)n(-c2cccc(Cl)c2)n1`: the outcome was Active.

With `CC1CCN(c2nc(C(F)(F)F)ccc2CNC(=O)C(C)c2ccc(F)c(F)c2)CC1` (configuration not stated), the result was Active.
